Assay results: ChEMBL document CHEMBL4613248, “Twelfth-Position Deuteration of Nevirapine Reduces 12-Hydroxy-Nevirapine Formation and Nevirapine-Induced Hepatocyte Death” (J Med Chem, 2020)

Experiments:
[1] = tested on: Cytochrome P450; test: Drug metabolism in human liver microsomes assessed as Cytochrome P450-mediated formation of 12-OHNVP by measuring Kcat/Km ratio in presence of NADPH regenerating reagents by uHPLC-MS/MS analysis
Summary of the method: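 Pooled human liver microsomes (2.5 mg/mL) in potassium phosphate; substrate (1–400 μM) prewarmed 5 min at 37 °C with NADPH-regenerating system, started with microsomes, 30 min at 37 °C. 12-OH product quantified by uHPLC-MS/MS Orbitrap against 12-OHNVP standard curve made in microsomes without NADPH. Kcat/Km taken as slope of linear rate vs substrate fit at nonsaturating 0–50 μM.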

[2] = tested on: Hepatocyte; test: Induction of change in NOL6 protein expression in human primary hepatocytes at 10 uM incubated for 48 hrs by relative-quantitation label-free proteomics analysis relative to NVP; assay type: cell-based
Summary of the method: (§1)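 Cryoplateable pooled human hepatocytes (10 mixed-sex donors per pool; three pools), adhered overnight, then given fresh medium containing compound (10 μM), NVP (10 μM) or vehicle (0.1% DMSO) for 48 h. Lysate reduced (DTT) and alkylated (iodoacetamide), acetone-precipitated and digested with trypsin. Label-free Top10 nanoLC-MS with precursor ion area quantitation; unpaired t test P values, Cohen's d effect size.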

[3] = tested on: Hepatocyte; test: Induction of change in Igfbp1 protein expression in C57BL/6J mouse primary hepatocytes at 400 uM incubated for 8 hrs by relative-quantitation label-free proteomics analysis relative to NVP; assay type: cell-based
Summary of the method: as §1, with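 “Fresh primary” for “Cryoplateable pooled human”, “from male C57BL/6J mice aged 8–13 weeks,” for “(10 mixed-sex donors per pool; three pools),”, “(400” for “(10”, “(0.2%” for “(0.1%”, “8” for “48”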

[4] = tested on: Hepatocyte; test: Induction of change in CCAR2 protein expression in human primary hepatocytes at 10 uM incubated for 48 hrs by relative-quantitation label-free proteomics analysis relative to NVP; assay type: cell-based; summary of the method: as §1
[5] = tested on: Hepatocyte; test: Induction of change in Gapdh protein expression in C57BL/6J mouse primary hepatocytes at 400 uM incubated for 8 hrs by relative-quantitation label-free proteomics analysis relative to NVP; assay type: cell-based
Summary of the method: as §1, with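 “Fresh primary” for “Cryoplateable pooled human”, “from male C57BL/6J mice aged 8–13 weeks,” for “(10 mixed-sex donors per pool; three pools),”, “(400” for “(10”, “(0.2%” for “(0.1%”, “8” for “48”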

[6] = tested on: Hepatocyte; test: Induction of change in MTX2 protein expression in human primary hepatocytes at 10 uM incubated for 48 hrs by relative-quantitation label-free proteomics analysis relative to NVP; assay type: cell-based; summary of the method: as §1
[7] = tested on: Cytochrome P450; test: Drug metabolism in human primary hepatocytes assessed as Cytochrome P450-mediated formation of 8-OHNVP at 10 uM incubated for 24 to 48 hrs by uHPLC-MS analysis; assay type: ADME, cell-based
Summary of the method: (§2)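 Cryoplateable pooled human hepatocytes (10 mixed-sex donors per pool, three lots), adhered overnight, then 10 μM substrate or vehicle (0.1% DMSO) for 24 or 48 h in InVitroGRO CP medium. Medium extracted with 50% acetonitrile, dried, reconstituted in methanol; uHPLC-Orbitrap MS/MS for monooxygenated metabolites, high-resolution MS for O-glucuronide.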

[8] = Drug metabolism in C57BL/6J mouse primary hepatocytes assessed as Cytochrome P450-mediated formation of 3-OHD3NVP at 10 uM incubated for 24 hrs by uHPLC-MS analysis; assay type: ADME, cell-based
Summary of the method: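 Fresh hepatocytes from male C57BL/6J mice (8–13 weeks), adhered overnight, then 10 μM substrate or vehicle (0.1% DMSO) for 24 h. Medium extracted with acetonitrile (50% final), dried, reconstituted in methanol; uHPLC-Orbitrap targeted SIM plus PRM (monooxygenated metabolites) or high-resolution ions (O-glucuronides, 459.1510/462.1700 ±5 ppm); four experimental replicates.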

[9] = tested on: Cytochrome P450; test: Drug metabolism in human primary hepatocytes assessed as Cytochrome P450-mediated formation of 2-OHNVP at 10 uM incubated for 24 to 48 hrs by uHPLC-MS analysis; assay type: ADME, cell-based; summary of the method: as §2
[10] = tested on: Hepatocyte; test: Induction of change in Mrpl1 protein expression in C57BL/6J mouse primary hepatocytes at 400 uM incubated for 8 hrs by relative-quantitation label-free proteomics analysis relative to NVP; assay type: cell-based
Summary of the method: as §1, with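 “Fresh primary” for “Cryoplateable pooled human”, “from male C57BL/6J mice aged 8–13 weeks,” for “(10 mixed-sex donors per pool; three pools),”, “(400” for “(10”, “(0.2%” for “(0.1%”, “8” for “48”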

[11] = tested on: Cytochrome P450; test: Drug metabolism in human liver microsomes assessed as Cytochrome P450-mediated formation of 12-OHNVP at 10 uM […] in presence of CYP2C19 inhibitor (+)-N-3-benzyl-nirvanol and NADPH regenerating reagents by uHPLC-MS analysis; assay type: ADME
[12] = tested on: Hepatocyte; test: Induction of change in Fam120A protein expression in C57BL/6J mouse primary hepatocytes at 400 uM incubated for 8 hrs by relative-quantitation label-free proteomics analysis relative to NVP; assay type: cell-based
Summary of the method: as §1, with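 “Fresh primary” for “Cryoplateable pooled human”, “from male C57BL/6J mice aged 8–13 weeks,” for “(10 mixed-sex donors per pool; three pools),”, “(400” for “(10”, “(0.2%” for “(0.1%”, “8” for “48”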

[13] = target: T1, Cytochrome P450 1A2 (Homo sapiens, UniProt P05177); test: Drug metabolism assessed as human CYP1A2-mediated formation of 12-OHNVP at 10 uM pre-incubated for 30 mins followed by addition of NADPH regenerating reagents by uHPLC-MS analysis; assay type: ADME; conditions: recombinant enzyme
T1 sequence (P05177 whole entry): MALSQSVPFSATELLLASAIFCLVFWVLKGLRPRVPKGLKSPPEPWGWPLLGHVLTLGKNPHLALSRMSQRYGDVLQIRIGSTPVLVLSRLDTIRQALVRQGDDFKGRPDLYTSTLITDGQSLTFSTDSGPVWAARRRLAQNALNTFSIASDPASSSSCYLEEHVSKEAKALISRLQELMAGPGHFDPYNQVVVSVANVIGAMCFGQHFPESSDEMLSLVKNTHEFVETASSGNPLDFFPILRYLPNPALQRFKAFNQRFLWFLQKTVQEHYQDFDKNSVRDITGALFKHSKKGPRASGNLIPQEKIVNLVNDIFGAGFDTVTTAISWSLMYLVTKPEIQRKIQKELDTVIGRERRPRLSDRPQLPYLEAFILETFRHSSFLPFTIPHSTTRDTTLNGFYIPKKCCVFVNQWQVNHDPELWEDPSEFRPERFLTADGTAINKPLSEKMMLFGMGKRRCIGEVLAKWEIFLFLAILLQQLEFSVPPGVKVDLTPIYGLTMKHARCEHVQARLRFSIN
Summary of the method: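 Insect-cell microsomes with single cDNA-expressed human P450 (100 nM) in 0.1 M potassium phosphate; 10 μM substrate prewarmed 5 min at 37 °C with NADPH-regenerating system, reaction started by adding microsomes; 30 min at 37 °C, 0.1% DMSO. Stopped, dried, reconstituted in methanol; triple-quadrupole SRM (12-OH 283.1→223.0, 2-OH 283.1→160.9, 3-OH 283.1→241.9), peak height; three replicates, mean ± SD.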

[14] = Drug metabolism in human primary hepatocytes assessed as O-GlucNVP metabolite formation at 10 uM incubated for 24 hrs by uHPLC-MS analysis; assay type: ADME, cell-based, Hepatocyte; summary of the method: as §2

## [2H]C([2H])([2H])c1ccnc2c1NC(=O)c1cccnc1N2C1CC1
[1]
  Kcat/Km: 9.2 M⁻¹ min⁻¹
[2]
  fold change (FC): -1.85
[3]
  fold change (FC): 4.7
[4]
  fold change (FC): -2.05
[5]
  fold change (FC): 1.4
[6]
  fold change (FC): -1.67
[7]
  Drug metabolism: Metabolite_Notdetected
[8]
  Drug metabolism: Metabolite_Detected
[9]
  Drug metabolism: Metabolite_Detected
[10]
  fold change (FC): -1.87
[11]
  Drug metabolism: Metabolite_Detected
[12]
  fold change (FC): 2.06
[13]
  Drug metabolism: Metabolite_Detected
[14]
  Drug metabolism: Metabolite_Detected
